The text below walks through data of ChEMBL document CHEMBL4513216, “Probing the Open Global Health Chemical Diversity Library for Multistage-Active Starting Points for Next-Generation Antimalarials” (ACS Infect Dis, 2020).

A short description of this data set: Toxicity liver stage against HepG2, at 10uM. Format: cell-based. The note with it: human, HepG2-A16-CD81EGFP cells; read-out: INHIBITION
Set-up: test concentration 10 uM, cell line HepG2-A16-CD81EGFP. In a few lines:
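Uninfected HepG2-A16-CD81EGFP cells, 3 × 10^3 per well, 1536-well, plated on prespotted compound at 10 μM final, parasite-free screening media added to match infected plates; puromycin 10 μM positive, DMSO 0.5% negative; run in parallel with 48 h PbLuc assay at 37 °C, 5% CO2; viability by CellTiter-Glo luminescence, normalized to controls.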

For `CN1C(=O)C2(CCN(CC3CC3)CC2)c2ccccc21`, the cytotoxicity at 10 µM was 3.16%.
To `CCOCC1CN(C(=O)c2cccs2)Cc2nn(C)cc21` (configuration not stated) belongs -1.63%; to `Cc1cc(C)nc(Nc2cc(C3CCCN(C)C3)nc(C)n2)n1` (configuration not stated), -5.12%; to `CC(C)c1csc(NC(=O)NC2CCCN(c3cnn(C)c3)C2)n1` (configuration not stated), 15%.
The same measure for `CC(C)N(C)CC(=O)N1CCCC(n2ccnc2)C1` (configuration not stated): 5.56%; for `COCCOc1ccccc1NC(C)C(=O)NC(=O)NC(C)(C)C` (configuration not stated): 1.47%; for `CNS(=O)(=O)CC(=O)N1CCC(c2cc3ccccc3[nH]2)CC1`: 3.12%.
The same measure for `COc1cccc(N2CC3(CCN(C(=O)NC(C)C)C3)CC2=O)c1` (configuration not stated): 3.52%.
Turning to `CC(C)c1nc(CN2CCCC(O)C2)cs1` (configuration not stated), the cytotoxicity at 10 µM is -7.13%.
As for `O=C(CN1CCCC1CCCO)NCc1ccccn1` (configuration not stated), the cytotoxicity at 10 µM was -5.6%.
To `Cc1ccc(NC(=O)N2CCOC(C)(c3cnn(C)c3)C2)c(C)c1` (configuration not stated) belongs 6.05%.
To `O=C(N[C@H]1CCCC[C@@H]1O)c1ccc(-c2nc3ccccc3[nH]2)cc1` belongs -1.43%; to `NS(=O)(=O)c1ccc(N2CCN(CCCc3cn[nH]c3)CC2)cc1`, -145%; to `Cc1cc(C[C@@H]2COC[C@H]2NCc2ccc(C)c(C)c2)on1`, 8.1%.
To `CC(C)n1cnc2c1C(C(=O)NCCC#N)N(Cc1ccccc1)CC2` (configuration not stated) belongs -7.2%.
For `CS(=O)(=O)CCCSCc1ccc(Br)c(F)c1`, the cytotoxicity at 10 µM is 4.64%.
To `CCN1C(=O)CCC12CCN(S(=O)(=O)c1ccc(C#N)cc1)CC2` belongs 1.82%; to `Cc1nc(C)n(CC2CCCN2Cc2nc3ccccc3o2)n1` (configuration not stated), -5.62%.
The same measure for `O=C(c1ccn(-c2ccccc2Cl)n1)N1CCSCC1`: 15.6%; for `COc1ccc2c(c1)c(-c1nc(N(C)C)ncc1CN)cn2C`: 7.43%.
To `CNC(=O)c1cccc(NC(=O)NCc2ccc(SC)cc2)c1C` belongs -4.44%; to `CCS(=O)(=O)N1CCC2(CCC(N3CCCC3)c3ccccc32)CC1` (configuration not stated), 0.257%.
For the compound `CCc1nnc2n1CCN(C(C(=O)NC1CC1)c1ccccc1)C2` (configuration not stated), the cytotoxicity at 10 µM was -7.07%.
To `CCc1nccn1CCC(=O)N1C[C@@H]2CC[C@H]1CN(C(=O)N(C)C)C2` belongs -14.4%; to `CC(C)c1nnc(NC(=O)N2CCN(C)CC2c2ccccc2)s1` (configuration not stated), -11.6%.
The same measure for `CC(=O)c1cn(CC(=O)N2CCC3(CC2)OCCO3)c2ccccc12`: 0.436%; for `O=S(=O)(NC1=NCN(CCc2cccs2)CN1)c1ccccc1`: -3.32%; for `Cc1ccc(NCc2ccccc2C#N)cc1-n1cnnn1`: 4.25%.
To `O=C(NCC1Cn2nnc(-c3ccoc3)c2CO1)c1ccc[nH]1` (configuration not stated) belongs 2.61%; to `CCN(CC1CCCO1)C(=O)Nc1cc(C(=O)OC)ccc1F` (configuration not stated), -4.77%; to `NC(=O)C(NCc1nn(-c2ccccc2)c2c1CCC2)c1ccccc1` (configuration not stated), -5.86%.
Regarding `Cc1ccsc1[C@@H]1CCN(C(=O)c2cc3ccccc3[nH]2)C[C@H]1O`, the cytotoxicity at 10 µM was found to be 29%.
Regarding `CC(C)(O)CN1CCN(C(=O)COC2CCCC2)CC1`, the cytotoxicity at 10 µM was found to be 1.46%.
To `CCc1nc(CC(=O)N2CCn3c(nnc3C(F)(F)F)C2)cs1` belongs -9.29%; to `CC(C)c1ccc(S(=O)(=O)N2CCCC3(CCCN3S(C)(=O)=O)C2)cc1` (configuration not stated), -0.96%; to `CC(C)NC(=O)CN(C)C1CCN(c2ccc(Cl)cn2)CC1`, 3.5%.
Consider `N#Cc1ccc(S(=O)(=O)NCCn2ccnc2)cc1Cl`, for which the cytotoxicity at 10 µM was 22.5%.
Regarding `CCOc1ccc(C(=O)NC2CCN(c3ncccn3)CC2)cc1C`, the cytotoxicity at 10 µM is -10.1%.
As for `CCN(CC)C(=O)C1CCCN1C(=O)c1cccc(-n2cnnn2)c1` (configuration not stated), the cytotoxicity at 10 µM is -14.9%.
To `Cc1csc(N2CCN(C(=O)C(C)n3cncn3)CC2)n1` (configuration not stated) belongs 0.652%.
The same measure for `Cc1cnn(CC2CCCN2CC(=O)Nc2nncs2)c1` (configuration not stated): -2.03%.
The same measure for `COCCCN1Cc2cccc(NC(=O)c3ccccc3C)c2C1`: 13.4%; for `CCC(C#N)NC(=O)c1cc(Br)c2c(c1)OCCO2` (configuration not stated): -15.7%.
Regarding `COCC1CC2(CCN(C(C)=O)CC2)CN1Cc1csc(C)n1` (configuration not stated), the cytotoxicity at 10 µM turned out to be 9.19%.
The same measure for `Cc1nc(C)n(CC2CCCN(CC3CCCCC3)C2)n1` (configuration not stated): 2.04%; for `C[C@@H](NC(=O)c1cnccn1)c1c(-c2ccc(F)cc2)noc1C(=O)O`: 1.02%.
The same measure for `O=C(c1ccco1)N1CCC[C@]2(C[C@H](Oc3ncccc3F)CO2)C1`: 2.49%; for `Cc1ccccc1CN1CCCN(CCN2CCOC2=O)CC1`: -7.53%; for `Cc1cnc(CN(Cc2ccc(Cl)s2)C2CCN(C)C2)o1` (configuration not stated): 14.5%.
Consider `COc1ccc2c(c1)C(C(=O)N(C)CCc1cnn(C)c1)CC(=O)N2` (configuration not stated), for which the cytotoxicity at 10 µM was -57.2%.
Turning to `O=S(=O)(c1cccs1)N1Cc2nc(CN3CCCCC3)oc2C1`, the cytotoxicity at 10 µM was -121%.
To `COCCN1CCC12CCN(c1ncccn1)C2` (configuration not stated) belongs 9.76%; to `NC(=O)CN1CCN(CC2CC2)c2ccccc21`, 3.92%.
The same measure for `CCc1cnc(C)nc1NCCN1CCCC(C(N)=O)C1` (configuration not stated): -2.54%; for `O=C(O)[C@@H]1CN(C(=O)c2cc(C3CC3)n[nH]2)C[C@H]1c1cccc(F)c1`: -9%; for `CC(=O)Nc1nc2c(s1)CN(CC(=O)Nc1ccc(C)c(Cl)c1)CC2`: -6.17%.
For `CC(=O)N1CC2(CCNCC2)c2cc(C)ccc21`, the cytotoxicity at 10 µM was -73.2%.
Consider `Cc1cn(Cc2ccc(F)c(F)c2)nc1N`, for which the cytotoxicity at 10 µM was -13.5%.
The same measure for `O=C(Cc1ccc2c(c1)OCCO2)NC1CCN(CC(F)F)CC1`: -9.86%; for `CCN(Cc1cnn(CC)c1)C(=O)Cn1c(=O)ccc2ccccc21`: 2.37%.
Turning to `Cc1ccccc1CNC(=O)N1CCC(n2cncn2)CC1`, the cytotoxicity at 10 µM was 2.54%.
The same measure for `Cc1cc(CN2CCCC2)cc(Oc2ccc3c(c2)CC(CN)O3)c1` (configuration not stated): 0.298%; for `COc1cccc2cc(CNCc3ccc(N4CCCC4)nc3)oc12`: -5.42%.
The same measure for `Cc1ccc(CN2Cc3nnn(C)c3C(COCC(=O)N(C)C)C2)s1` (configuration not stated): 10.1%; for `Cn1c(CN2CCN(CC3CCCO3)CC2)nc2ccccc21` (configuration not stated): -25.1%; for `O=C(c1ccc2nncn2c1)N1CCCCC1Cn1cccn1` (configuration not stated): -3.11%.
The same measure for `CN(C)C(=O)N1C[C@@H]2CCCO[C@@H]2[C@H](N(C)Cc2ccco2)C1`: -7.82%; for `COc1cc(CCC(=O)N2CCC(c3cc4nccnc4[nH]3)CC2)on1`: 3.67%; for `CC(CNC(=O)CCc1ccccn1)c1ccsc1` (configuration not stated): -3.3%.
In the case of `O=C(N[C@@H]1CN(Cc2ccccc2)C[C@@H]2CCCO[C@@H]21)C1CC1`, the cytotoxicity at 10 µM is -6.12%.
The same measure for `Cc1noc(C)c1CCC(=O)N[C@@H]1CCC[C@@H](Oc2cccnc2)[C@@H]1O`: -0.903%.
To `CC(C)Nc1ncnc2c1CCN(Cc1ccoc1)CC2` belongs 5.65%.
The same measure for `Cc1cn(-c2ccccc2)nc1NS(=O)(=O)c1ccc(C(=O)O)cc1`: -5.51%; for `N#Cc1cccc(N2CCC3(CCC(=O)N(CC(N)=O)C3)CC2)n1`: 3.14%.
For the compound `CCn1cc(C(=O)NCc2cccnc2N(C)Cc2ccccc2)cn1`, the cytotoxicity at 10 µM was 1.18%.
To `CCC(=O)Nc1cccc(OCC(=O)N(C)Cc2ccon2)c1` belongs 5.37%; to `Cc1csc(C2CCCN(C(=O)c3c[nH]c(C)n3)C2)n1` (configuration not stated), -17%; to `CCn1ccnc1CNc1nccc(-c2c(C)nn(C)c2C)n1`, -0.0793%.
To `Cc1noc(C)c1C(=O)N1CCC(Nc2cccnn2)CC1` belongs -4.48%; to `COC(=O)c1sccc1S(=O)(=O)NCCc1ccoc1`, 2.6%; to `CN(C)CCOCc1cncc2c1CCN(Cc1ccccn1)C2`, 2.2%.
On to `CC(C)n1c(C(=O)N2CCCC2)nc2c1CCN(c1ncccn1)C2`, for which the cytotoxicity at 10 µM is -6.72%.
The same measure for `CN(Cc1nnc2ccccn12)C(=O)CCC1CCCC1`: -2.94%.
To `N#CC1CCCN(c2nc(-c3ccccc3)nc3c2CCNCC3)C1` (configuration not stated) belongs -0.468%.
To `CS(=O)(=O)N1CCC(NC(=O)COc2ccc3ccccc3c2)CC1` belongs -5.56%; to `CCN(CCNC(=O)c1cccnc1OCCOC)C1CC1`, -0.966%.
For `O=C(C1=CC2(CCNCC2)c2ccccc21)N1CCCC1`, the cytotoxicity at 10 µM is -2.07%.
The same measure for `Cc1nonc1OCCNC(=O)CCCc1ccc(Cl)cc1`: 7.49%; for `O=C(Cc1csc(-c2ccoc2)n1)NCCCN1CCCCC1`: 12.6%; for `CCN(C(=O)COc1nc(Cc2ccc(F)cc2)no1)C1CC1`: 5.09%.
To `O=C1CCCN1Cc1ncn2c1CN(C(=O)Cc1cccs1)CCC2` belongs 5.26%.
On to `COc1ccccc1CN(CC1CCCO1)C(=O)c1scnc1C` (configuration not stated), for which the cytotoxicity at 10 µM turned out to be 2.01%.
To `CC(=O)N1CCO[C@@H]2CN(Cc3ccccc3F)C[C@@H]2C1` belongs -108%.
As to `CCN(Cc1cc(Cl)ccc1OC)Cc1nccn1C`, the cytotoxicity at 10 µM came out at 1.87%.
On to `Cc1cc(C)c(CCNC(=O)NCCCC(N)=O)c(C)c1`, for which the cytotoxicity at 10 µM was -1.24%.
For the compound `CCN1C[C@H]2CCN(c3ncccn3)CC[C@H]2S1(=O)=O`, the cytotoxicity at 10 µM is -7.08%.
On to `Cc1ccc(Cl)cc1N1CCC(CNC(=O)CCn2ccnc2)C1` (configuration not stated), for which the cytotoxicity at 10 µM is -9.7%.
